# Results published in ChEMBL document CHEMBL3120102, “Structure-based design, synthesis and biological evaluation of novel anthra[1,2-d]imidazole-6,11-dione homologues as potential antitumor agents” (2013).
# Tests used:
# [1] = Cytotoxicity against human H1299 cells assessed as cell viability at 1 uM after 48 hrs by MTT assay; format: functional; details: NCI-H1299, 48 h, read-out: Activity
# In short: (§1)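 About 2×10³ H1299 cells per well were grown for 24 h at 37 °C in 5% CO2. Compound was dissolved in DMSO immediately before use, diluted in complete medium and left on cells for 48 h. MTT was then added for 4 h at 37 °C, followed by SDS/DMF lysis buffer for 16 h at 37 °C. Absorbance was read at 550 nm.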
# [2] = molecular target: Telomerase reverse transcriptase (Homo sapiens) (UniProt O14746); assay: Inhibition of human tert transcriptional activity assessed as SEAP activity at 1 uM after 24 hrs by SEAP reporter assay; parameters: scale not given: the % may be the effect or the level left
# In short: (§2)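 Reporter assay for hTERT transcriptional activity using secreted alkaline phosphatase. About 2 × 10³ cells per well were grown for 24 h at 37 °C, then given fresh medium. Buffer was added to the medium: 2 M diethanolamine, 1 mM MgCl2 and 20 mM L-homoarginine. p-Nitrophenyl phosphate was added to 12 mM final. The rate of absorbance increase was read at 405 nm.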
# [3] = molecular target: Telomerase reverse transcriptase (Homo sapiens) (UniProt O14746); assay: Inhibition of human tert transcriptional activity assessed as SEAP activity at 100 uM after 24 hrs by SEAP reporter assay; parameters: scale not given: the % may be the effect or the level left; in short: as §2
# [4] = Cytotoxicity against human H1299 cells assessed as cell viability at 100 uM after 48 hrs by MTT assay; format: functional; details: NCI-H1299, 48 h, read-out: Activity; in short: as §1
# [5] = Cytotoxicity against human H1299 cells assessed as cell viability at 10 uM after 48 hrs by MTT assay; format: functional; details: NCI-H1299, 48 h, read-out: Activity; in short: as §1
# [6] = molecular target: Telomerase reverse transcriptase (Homo sapiens) (UniProt O14746); assay: Inhibition of human tert transcriptional activity assessed as SEAP activity at 10 uM after 24 hrs by SEAP reporter assay; parameters: scale not given: the % may be the effect or the level left; in short: as §2
# Sequence of Telomerase reverse transcriptase (Homo sapiens) (O14746 whole entry): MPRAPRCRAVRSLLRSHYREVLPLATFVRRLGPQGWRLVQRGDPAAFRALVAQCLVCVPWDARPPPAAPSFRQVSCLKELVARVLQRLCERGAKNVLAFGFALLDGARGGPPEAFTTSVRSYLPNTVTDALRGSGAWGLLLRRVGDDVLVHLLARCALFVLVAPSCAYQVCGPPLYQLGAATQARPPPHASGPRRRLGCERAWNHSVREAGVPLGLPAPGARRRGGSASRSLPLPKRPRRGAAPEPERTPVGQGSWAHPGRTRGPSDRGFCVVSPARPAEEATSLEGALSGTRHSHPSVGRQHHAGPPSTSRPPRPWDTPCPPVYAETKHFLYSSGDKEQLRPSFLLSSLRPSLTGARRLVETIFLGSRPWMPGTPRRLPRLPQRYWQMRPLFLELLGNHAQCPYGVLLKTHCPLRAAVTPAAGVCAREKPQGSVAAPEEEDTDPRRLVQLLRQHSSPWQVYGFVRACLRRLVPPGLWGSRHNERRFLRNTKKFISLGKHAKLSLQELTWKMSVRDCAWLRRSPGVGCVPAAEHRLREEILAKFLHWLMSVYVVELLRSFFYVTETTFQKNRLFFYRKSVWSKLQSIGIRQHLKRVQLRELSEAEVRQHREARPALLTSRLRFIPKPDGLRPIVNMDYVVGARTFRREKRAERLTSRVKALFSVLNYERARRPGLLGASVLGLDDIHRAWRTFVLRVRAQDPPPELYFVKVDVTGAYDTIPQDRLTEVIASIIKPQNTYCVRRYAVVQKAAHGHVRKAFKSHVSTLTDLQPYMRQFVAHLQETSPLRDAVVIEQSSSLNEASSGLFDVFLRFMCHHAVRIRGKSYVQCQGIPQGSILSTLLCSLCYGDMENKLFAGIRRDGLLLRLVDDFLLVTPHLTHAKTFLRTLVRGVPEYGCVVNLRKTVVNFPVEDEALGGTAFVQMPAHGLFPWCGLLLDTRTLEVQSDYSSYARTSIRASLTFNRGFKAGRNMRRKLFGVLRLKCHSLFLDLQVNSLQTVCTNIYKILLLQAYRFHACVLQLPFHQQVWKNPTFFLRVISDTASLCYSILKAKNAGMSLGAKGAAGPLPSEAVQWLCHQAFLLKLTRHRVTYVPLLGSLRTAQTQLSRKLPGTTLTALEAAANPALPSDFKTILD
Structure (SMILES),viability at 1 µM [1],Activity [2],Activity [3],viability at 100 µM [4],viability at 10 µM [5],Activity [6]
O=C1c2ccccc2C(=O)c2c1ccc1nc(SCCCN3CCCCC3)[nH]c21,71%,85%,8%,38%,70%,50%
O=C1c2ccccc2C(=O)c2c1ccc1nc(SCC(=O)N3CCOCC3)[nH]c21,91%,103%,40%,70%,88%,87%
C=CCSc1nc2ccc3c(c2[nH]1)C(=O)c1ccccc1C3=O,100%,97%,69%,79%,96%,91%
COC(=O)CCCSc1nc2ccc3c(c2[nH]1)C(=O)c1ccccc1C3=O,83%,88%,61%,57%,83%,83%
Nc1ccc2c(c1N)C(=O)c1ccccc1C2=O,105%,–,–,39%,95%,77%
Cc1ccccc1CSc1nc2ccc3c(c2[nH]1)C(=O)c1ccccc1C3=O,88%,88%,29%,76%,81%,83%
CCCCSc1nc2ccc3c(c2[nH]1)C(=O)c1ccccc1C3=O,82%,111%,53%,77%,135%,105%
O=C(Sc1nc2ccc3c(c2[nH]1)C(=O)c1ccccc1C3=O)c1cc(C(F)(F)F)ccc1C(F)(F)F,95%,102%,75%,79%,100%,96%
O=C1c2ccccc2C(=O)c2c1ccc1nc(SCCCCCBr)[nH]c21,84%,92%,41%,37%,82%,58%
O=C1c2ccccc2C(=O)c2c1ccc1nc(SC(=O)N3CCCC3)[nH]c21,110%,96%,95%,124%,117%,105%
O=C1c2ccccc2C(=O)c2c1ccc1nc(SCCCCCCCl)[nH]c21,83%,105%,53%,88%,85%,98%
CN1CCN(C(=O)Sc2nc3ccc4c(c3[nH]2)C(=O)c2ccccc2C4=O)CC1,102%,89%,38%,71%,120%,99%
O=C1c2ccccc2C(=O)c2c1ccc1nc(SCCCCCl)[nH]c21,91%,100%,54%,83%,97%,96%
O=C(Sc1nc2ccc3c(c2[nH]1)C(=O)c1ccccc1C3=O)c1ccccc1[N+](=O)[O-],80%,98%,81%,76%,78%,92%
O=C1c2ccccc2C(=O)c2c1ccc1nc(SCCN3CCOCC3)[nH]c21,106%,119%,36%,73%,127%,105%
O=C1c2ccccc2C(=O)c2c1ccc1nc(SCCC(=O)N3CCOCC3)[nH]c21,99%,105%,45%,50%,102%,97%

Structure (SMILES),viability at 1 µM [1],Activity [2],Activity [3],viability at 100 µM [4],viability at 10 µM [5],Activity [6]
O=C(CCc1ccccc1)Sc1nc2ccc3c(c2[nH]1)C(=O)c1ccccc1C3=O,95%,97%,81%,69%,93%,95%
O=C1c2ccccc2C(=O)c2c1ccc1nc(SCCC(=O)N3CCCC3)[nH]c21,107%,87%,67%,57%,110%,90%
O=C1c2ccccc2C(=O)c2c1ccc1nc(SCC(=O)N3CCCC3)[nH]c21,89%,100%,64%,62%,102%,100%
COc1cccc2c1C(=O)c1c(O)c3c(c(O)c1C2=O)C[C@@](O)(C(=O)CO)C[C@@H]3O[C@H]1C[C@H](N)[C@H](O)[C@H](C)O1 [DOXORUBICIN],17%,34%,5%,0%,0%,14%
O=C1c2c(O)ccc(O)c2C(=O)c2c(NCCNCCO)ccc(NCCNCCO)c21 [MITOXANTRONE],24%,21%,7%,0%,0%,10%
Cc1cc(C(=O)Sc2nc3ccc4c(c3[nH]2)C(=O)c2ccccc2C4=O)c(C)o1,95%,104%,89%,95%,91%,100%
CCCN(CCC)C(=O)CSc1nc2ccc3c(c2[nH]1)C(=O)c1ccccc1C3=O,95%,94%,85%,93%,86%,91%
C#CCSc1nc2ccc3c(c2[nH]1)C(=O)c1ccccc1C3=O,94%,94%,52%,75%,96%,85%
O=C1c2ccccc2C(=O)c2c1ccc1nc(SCCN3CCCCC3)[nH]c21,86%,111%,14%,30%,79%,100%
CCN(CC)C(=O)CCSc1nc2ccc3c(c2[nH]1)C(=O)c1ccccc1C3=O,94%,97%,64%,44%,77%,98%
CCN(CC)C(=O)Sc1nc2ccc3c(c2[nH]1)C(=O)c1ccccc1C3=O,118%,106%,88%,116%,119%,104%
O=C1c2ccccc2C(=O)c2c1ccc1nc(SC(=O)N3CCOCC3)[nH]c21,89%,93%,71%,90%,94%,87%
COC(=O)/C=C/CSc1nc2ccc3c(c2[nH]1)C(=O)c1ccccc1C3=O,98%,88%,64%,72%,75%,87%
O=C1c2ccccc2C(=O)c2c1ccc1nc(SC(=O)N3CCCCC3)[nH]c21,97%,98%,81%,116%,116%,104%
CCN(CC)C(=O)CSc1nc2ccc3c(c2[nH]1)C(=O)c1ccccc1C3=O,97%,96%,49%,54%,90%,93%
